Target: Synaptic vesicle glycoprotein 2A (Rattus norvegicus, UniProt Q02563)
Assay: In vitro inhibitory activity against [3H](2S)-2-[4-(3-azidophenyl)-2-oxopyrrolidin-1-yl]butanamide binding to levetiracetam binding site
In short: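 Rat cerebral cortex membranes (male Sprague-Dawley, 200–250 g), homogenised in Tris-HCl/sucrose at 4 °C, washed, preincubated 15 min at 37 °C. Binding: 4 °C for 120 min in 50 mmol/L Tris-HCl pH 7.4 with 2 mmol/L MgCl2, 1–2 × 10^-9 mol/L tritiated azidophenyl radioligand, rising test concentrations. Nonspecific binding with 10^-3 mol/L levetiracetam. Rapid filtration, scintillation counting. pIC50 is the mean of two independent determinations.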

Synaptic vesicle glycoprotein 2A, sequence (Q02563 whole entry): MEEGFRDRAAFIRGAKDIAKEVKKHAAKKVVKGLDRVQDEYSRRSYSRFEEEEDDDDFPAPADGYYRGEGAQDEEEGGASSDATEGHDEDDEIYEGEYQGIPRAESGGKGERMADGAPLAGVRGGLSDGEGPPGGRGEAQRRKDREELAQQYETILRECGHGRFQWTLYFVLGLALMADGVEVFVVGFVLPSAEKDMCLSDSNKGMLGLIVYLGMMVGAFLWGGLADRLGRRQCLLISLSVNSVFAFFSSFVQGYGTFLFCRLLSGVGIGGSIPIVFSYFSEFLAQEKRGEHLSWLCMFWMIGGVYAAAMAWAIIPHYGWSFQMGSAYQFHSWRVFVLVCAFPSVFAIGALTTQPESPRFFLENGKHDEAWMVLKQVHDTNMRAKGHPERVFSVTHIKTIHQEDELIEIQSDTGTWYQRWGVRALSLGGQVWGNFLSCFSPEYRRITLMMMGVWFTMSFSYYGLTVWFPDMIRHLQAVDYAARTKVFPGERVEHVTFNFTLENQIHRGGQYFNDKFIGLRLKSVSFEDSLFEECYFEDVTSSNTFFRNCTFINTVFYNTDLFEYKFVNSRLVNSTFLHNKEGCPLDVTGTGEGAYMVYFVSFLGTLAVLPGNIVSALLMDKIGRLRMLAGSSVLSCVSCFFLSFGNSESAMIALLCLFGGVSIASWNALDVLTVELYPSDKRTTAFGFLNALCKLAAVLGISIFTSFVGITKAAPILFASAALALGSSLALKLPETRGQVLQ

Q: How did the IC50 turn out when `CCC[C@H](C(N)=O)N1CCCC1=O` was run?
A: Its IC50 is 999000 nM.

Q: For `CC[C@@H](C(N)=O)N1C[C@H](CO[N+](=O)[O-])CC1=O`, which IC50 is on record?
A: Its IC50 is 100 nM.

Q: With `CC[C@@H](C(N)=O)N1C[C@H](CSC)CC1=O` as the compound, how does the IC50 read?
A: The IC50 was 125 nM.

Q: With `CC[C@@H](C(N)=O)N1C[C@H](CCl)CC1=O` as the compound, how does the IC50 read?
A: Its IC50 is 199 nM.

Q: Which IC50 does the source give for `CCCCN(C(=O)CC)[C@@H](CC)C(N)=O` here?
A: The IC50 was 9990 nM.

Q: For `CC[C@@H](C(=N)N)N1CCCC1=O`, which IC50 is on record?
A: The IC50 was 12500 nM.

Q: `CC[C@@H](C(N)=O)N1C[C@H](CBr)CC1=O` was tested. Which IC50 did it give?
A: Its IC50 is 251 nM.

Q: With `CC[C@@H](C(N)=O)N1CC(CC(C)(C)C)CC1=O` (stereo partly specified) as the compound, how does the IC50 read?
A: Its IC50 is 794 nM.

Q: Which IC50 does the source give for `CCC(C(N)=O)N1CC(C(C)C)CC1=O` (stereo unspecified) here?
A: Its IC50 is 3980 nM.

Q: For `CC[C@@H](C(N)=O)N1C[C@H](CI)CC1=O`, which IC50 is on record?
A: Its IC50 is 158 nM.

Q: `CCCCC1CC(=O)N(C(CC)C(N)=O)C1` (stereo unspecified) was tested. Which IC50 did it give?
A: The IC50 was 398 nM.

Q: Which IC50 does the source give for `CCCCCCCCN(C(=O)CC)C(CC)C(N)=O` (stereo unspecified) here?
A: Its IC50 is 3980 nM.

Q: Which IC50 does the source give for `CCC(C(N)=O)N1C(=O)CCC1(C)C` (stereo unspecified) here?
A: The IC50 was 63000 nM.

Q: For `C[C@@H](C(N)=O)N1CCCC1=O`, which IC50 is on record?
A: Its IC50 is 3160 nM.

Q: `CC[C@@H](C(N)=O)N(C)C(C)=O` was tested. Which IC50 did it give?
A: Its IC50 is 15800 nM.

Q: For `CCCCCCCN(C(=O)Cc1ccc(OC)cc1)C(CC)C(N)=O` (stereo unspecified), which IC50 is on record?
A: Its IC50 is 2510 nM.

Q: Which IC50 does the source give for `CCCC1(C)CC(=O)N([C@@H](CC)C(N)=O)C1` (stereo partly specified) here?
A: The IC50 was 398 nM.

Q: `CCC(C(=O)N(C)O)N1CCCC1=O` (stereo unspecified) was tested. Which IC50 did it give?
A: The IC50 was 19900 nM.

Q: For `CC[C@@H](C(N)=O)N1CC(NC(=O)OC)CC1=O` (stereo partly specified), which IC50 is on record?
A: The IC50 was 1580 nM.

Q: How did the IC50 turn out when `CC[C@@H](C(=O)NC)N1CCCC1=O` was run?
A: The IC50 was 12500 nM.

Q: `CCC(C(N)=O)N1CC(Cc2ccccc2)CC1=O` (stereo unspecified) was tested. Which IC50 did it give?
A: The IC50 was 2510 nM.

Q: For `CC[C@@H](C(N)=O)N1CCC(C)C1=O` (stereo partly specified), which IC50 is on record?
A: Its IC50 is 19900 nM.

Q: How did the IC50 turn out when `CCC[C@H]1CC(=O)N([C@@H](CC)C(N)=O)C1` was run?
A: The IC50 was 251 nM.

Q: `CC[C@@H](C(N)=O)N1C[C@H](C)CC1=O` was tested. Which IC50 did it give?
A: The IC50 was 1250 nM.

Q: With `CCCCCCCCN(C(=O)Cc1ccc(Cl)cc1)C(CC)C(N)=O` (stereo unspecified) as the compound, how does the IC50 read?
A: Its IC50 is 1990 nM.

Q: With `CCCCCC1CC(=O)N(C(CC)C(N)=O)C1` (stereo unspecified) as the compound, how does the IC50 read?
A: Its IC50 is 1250 nM.

Q: With `CCC1CC(=O)N([C@@H](CC)C(N)=O)C1` (stereo partly specified) as the compound, how does the IC50 read?
A: The IC50 was 1250 nM.

Q: `CC(C)C(C(N)=O)N1CCCC1=O` (stereo unspecified) was tested. Which IC50 did it give?
A: The IC50 was 19900 nM.

Q: How did the IC50 turn out when `CC[C@@H](C(N)=O)N1CC(CC2CC2)CC1=O` (stereo partly specified) was run?
A: The IC50 was 125 nM.

Q: With `CCC(C(N)=O)N1CC(COC)CC1=O` (stereo unspecified) as the compound, how does the IC50 read?
A: The IC50 was 1580 nM.

Q: Which IC50 does the source give for `CCC[C@@H](C(N)=O)N1CCCC1=O` here?
A: Its IC50 is 5010 nM.

Q: How did the IC50 turn out when `CCCCCN(C(=O)CC)C(CC)C(N)=O` (stereo unspecified) was run?
A: The IC50 was 1990 nM.

Q: `CC[C@@H](C(N)=O)N1C(=O)CCC1C` (stereo partly specified) was tested. Which IC50 did it give?
A: Its IC50 is 2510 nM.

Q: For `CC[C@@H](C(=O)NO)N1CCCC1=O`, which IC50 is on record?
A: Its IC50 is 1990 nM.

Q: With `CC[C@@H](C(N)=O)N1C[C@H](CF)CC1=O` as the compound, how does the IC50 read?
A: Its IC50 is 1250 nM.

Q: Which IC50 does the source give for `CCC(C(=O)NN)N1CCCC1=O` (stereo unspecified) here?
A: Its IC50 is 6300 nM.

Q: `CC[C@@H](C(N)=O)N1C[C@H](CN=[N+]=[N-])CC1=O` was tested. Which IC50 did it give?
A: The IC50 was 79.4 nM.

Q: With `NC(=O)CN1CCCC1=O` [2-(2-oxopyrrolidin-1-yl)acetamide] as the compound, how does the IC50 read?
A: Its IC50 is 39800 nM.

Q: With `CC[C@H](C(N)=O)N1CCCC1=O` [Levitiracetam] as the compound, how does the IC50 read?
A: The IC50 was under 999000 nM.

Q: For `CC[C@@H](C(N)=O)N1CCCC1=O` [UCB-22059], which IC50 is on record?
A: The IC50 was 794 nM.

Q: How did the IC50 turn out when `CCC[C@@H]1CC(=O)N([C@@H](CC)C(N)=O)C1` [UCB-34714] was run?
A: Its IC50 is 100 nM.

— BindingDB's records for doi:10.1021/jm030913e (Ucb Pharma, 2004)
